Measured values taken from ChEMBL document CHEMBL4706729, “Discovery of the First Orally Available, Selective K1.1 Inhibitor: In Vitro and In Vivo Activity of an Oxadiazole Series” (ACS Med Chem Lett, 2021).

Legend:
[1] = Half life in CD-1 mouse at 0.5 mg/kg, iv; assay type: ADME, organism-based; details: in vivo
In short: (§1)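 CD-1 mice given a single 0.5 mg/kg IV dose in 10% DMSO, 10% Solutol, 80% water. Clearance, Vdss and half-life derived from plasma concentration–time data.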

[2] = Clearance in CD-1 mouse at 0.5 mg/kg, iv; assay type: ADME, organism-based; details: in vivo; in short: as §1
[3] = Volume of distribution at steady state in CD-1 mouse at 0.5 mg/kg, iv; assay type: ADME, organism-based; details: in vivo, read-out: Vdss; in short: as §1
[4] = Free drug concentration in wildtype CD-1 mouse brain at 150 mg/kg, sc; details: in vivo
[5] = Lipophilicity, log D of compound; assay type: physicochemical; details: octanol/water
[6] = Oral bioavailability in CD-1 mouse at 30 mg/kg; assay type: ADME, organism-based; details: in vivo
[7] = Metabolic stability in human liver microsomes assessed as intrinsic clearance
[8] = Free drug concentration in mouse brain harboring Kcnt1 L/L mutant at 30 mg/kg, sc; assay type: ADME, organism-based; details: in vivo

Row | SMILES | logD [5] | CLint [7] [µL/min/mg] | also measured
1 | COc1cc(-c2noc([C@H](C)NC(=O)c3cc(C(F)(F)F)nn3C)n2)cc(C)n1 | 4.4 | 10 | –
2 | COCc1cc(-c2noc([C@H](C)NC(=O)c3cc(C(F)(F)F)nn3C)n2)ccn1 | 3 | < 9.6 | –
3 | C[C@H](NC(=O)c1cc(C(F)(F)F)nn1C)c1nc(-c2ccnc(C3CC3)c2)no1 | 4.1 | < 9.6 | –
4 | COC(C)(C)c1cc(-c2noc([C@H](C)NC(=O)c3cc(C(F)(F)F)nn3C)n2)ccn1 | 3.8 | 21 | –
5 | C[C@H](NC(=O)c1cc(C(F)(F)F)nn1C)c1nc(-c2ccnc(N3CCCC3)c2)no1 | 4.2 | 48 | –
6 | C[C@H](NC(=O)c1cc(C(F)(F)F)nn1C)c1nc(-c2ccnc(N(C)C)c2)no1 | 3.9 | 56 | –

Now from value to compound, other results behind:

Row | logD [5] | CLint [7] [µL/min/mg] | SMILES | also measured
7 | 3.6 | < 9.6 | C[C@H](NC(=O)c1cc(C(F)(F)F)nn1C)c1nc(-c2ccnc(C(F)(F)F)c2)no1 | half-life [1]: > 20 h; clearance [2]: 2 mL/min/kg; Vd [3]: 1.88 L/kg; Drug uptake [4]: 1204 nM; bioavailability [6]: 100%; Drug uptake(free) [8]: 270 nM
8 | 3.4 | < 9.6 | C[C@H](NC(=O)c1cc(C(F)(F)F)nn1C)c1nc(-c2ccnc(C(F)F)c2)no1 | –
9 | 3.3 | < 9.6 | Cc1cc(-c2noc([C@H](C)NC(=O)c3cc(C(F)(F)F)nn3C)n2)ccn1 | –
10 | 3.4 | < 9.6 | COc1cc(-c2noc([C@H](C)NC(=O)c3cc(C(F)(F)F)nn3C)n2)ccn1 | –
11 | 3.4 | 28 | CNc1cc(-c2noc([C@H](C)NC(=O)c3cc(C(F)(F)F)nn3C)n2)ccn1 | –
